Test results published in article PMC3822625 (Journal of Cellular and Molecular Medicine, 2010).

Experiments:
[1] = tested on: Tg(fli1:EGFP) zebrafish embryos; assay: Zebrafish embryo in vivo angiogenesis assay
P-gp = P-gp (Homo sapiens, UniProt P08183); assay: Calcein-AM assay by flow cytometry in CEM/ADR5000 cells; settings: CCRF-CEM and CEM/ADR5000 cells, result in words
[2] = molecular target: P-gp expressed in porcine capillaries (Sus scrofa, UniProt K7GMM7); assay: NBD-CSA transport in porcine brain capillaries; format: cell-based; settings: confocal microscopy, result in words
Chain of P-gp expressed in porcine capillaries (K7GMM7 1-1248): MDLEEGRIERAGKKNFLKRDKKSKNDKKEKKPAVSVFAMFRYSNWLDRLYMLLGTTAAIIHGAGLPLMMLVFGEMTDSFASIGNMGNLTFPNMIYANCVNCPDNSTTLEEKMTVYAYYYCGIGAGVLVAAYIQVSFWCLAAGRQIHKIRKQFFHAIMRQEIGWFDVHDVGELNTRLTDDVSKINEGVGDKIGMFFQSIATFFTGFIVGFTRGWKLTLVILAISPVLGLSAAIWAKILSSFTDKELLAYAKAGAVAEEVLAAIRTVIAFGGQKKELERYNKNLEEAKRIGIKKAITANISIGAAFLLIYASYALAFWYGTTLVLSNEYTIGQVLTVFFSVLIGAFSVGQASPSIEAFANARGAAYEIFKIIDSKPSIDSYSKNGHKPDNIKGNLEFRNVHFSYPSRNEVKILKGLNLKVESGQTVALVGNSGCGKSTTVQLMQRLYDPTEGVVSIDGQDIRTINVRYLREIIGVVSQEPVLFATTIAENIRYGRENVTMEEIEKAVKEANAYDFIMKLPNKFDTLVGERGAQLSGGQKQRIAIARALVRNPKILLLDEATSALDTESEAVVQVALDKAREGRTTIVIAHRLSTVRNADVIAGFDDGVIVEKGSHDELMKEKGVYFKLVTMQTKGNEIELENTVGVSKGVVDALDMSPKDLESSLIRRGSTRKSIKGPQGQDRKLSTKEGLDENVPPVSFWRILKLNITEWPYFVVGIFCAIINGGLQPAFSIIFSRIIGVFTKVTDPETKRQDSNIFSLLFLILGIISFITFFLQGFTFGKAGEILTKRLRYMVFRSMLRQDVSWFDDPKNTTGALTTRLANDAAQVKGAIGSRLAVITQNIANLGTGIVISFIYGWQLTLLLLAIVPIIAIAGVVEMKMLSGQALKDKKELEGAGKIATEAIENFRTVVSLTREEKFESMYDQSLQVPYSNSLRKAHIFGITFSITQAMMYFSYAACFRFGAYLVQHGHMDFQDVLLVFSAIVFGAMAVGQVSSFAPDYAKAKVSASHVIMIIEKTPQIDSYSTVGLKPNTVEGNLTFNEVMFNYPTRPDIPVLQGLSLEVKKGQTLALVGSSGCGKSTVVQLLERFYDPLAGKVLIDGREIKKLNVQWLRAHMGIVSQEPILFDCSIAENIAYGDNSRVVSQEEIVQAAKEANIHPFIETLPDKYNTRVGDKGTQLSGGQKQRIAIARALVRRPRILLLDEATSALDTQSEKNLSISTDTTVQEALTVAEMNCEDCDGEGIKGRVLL
In short: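 Porcine brain capillaries incubated with test compound and the fluorescent P-gp substrate NBD-CSA. Transport into the capillary lumen imaged by confocal microscopy (transmitted light, fluorescence, overlay) and quantified by fluorospectrometry. Negative-control capillaries stained with NBD-CSA only, same time course.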

Chain of P-gp (P08183 whole entry): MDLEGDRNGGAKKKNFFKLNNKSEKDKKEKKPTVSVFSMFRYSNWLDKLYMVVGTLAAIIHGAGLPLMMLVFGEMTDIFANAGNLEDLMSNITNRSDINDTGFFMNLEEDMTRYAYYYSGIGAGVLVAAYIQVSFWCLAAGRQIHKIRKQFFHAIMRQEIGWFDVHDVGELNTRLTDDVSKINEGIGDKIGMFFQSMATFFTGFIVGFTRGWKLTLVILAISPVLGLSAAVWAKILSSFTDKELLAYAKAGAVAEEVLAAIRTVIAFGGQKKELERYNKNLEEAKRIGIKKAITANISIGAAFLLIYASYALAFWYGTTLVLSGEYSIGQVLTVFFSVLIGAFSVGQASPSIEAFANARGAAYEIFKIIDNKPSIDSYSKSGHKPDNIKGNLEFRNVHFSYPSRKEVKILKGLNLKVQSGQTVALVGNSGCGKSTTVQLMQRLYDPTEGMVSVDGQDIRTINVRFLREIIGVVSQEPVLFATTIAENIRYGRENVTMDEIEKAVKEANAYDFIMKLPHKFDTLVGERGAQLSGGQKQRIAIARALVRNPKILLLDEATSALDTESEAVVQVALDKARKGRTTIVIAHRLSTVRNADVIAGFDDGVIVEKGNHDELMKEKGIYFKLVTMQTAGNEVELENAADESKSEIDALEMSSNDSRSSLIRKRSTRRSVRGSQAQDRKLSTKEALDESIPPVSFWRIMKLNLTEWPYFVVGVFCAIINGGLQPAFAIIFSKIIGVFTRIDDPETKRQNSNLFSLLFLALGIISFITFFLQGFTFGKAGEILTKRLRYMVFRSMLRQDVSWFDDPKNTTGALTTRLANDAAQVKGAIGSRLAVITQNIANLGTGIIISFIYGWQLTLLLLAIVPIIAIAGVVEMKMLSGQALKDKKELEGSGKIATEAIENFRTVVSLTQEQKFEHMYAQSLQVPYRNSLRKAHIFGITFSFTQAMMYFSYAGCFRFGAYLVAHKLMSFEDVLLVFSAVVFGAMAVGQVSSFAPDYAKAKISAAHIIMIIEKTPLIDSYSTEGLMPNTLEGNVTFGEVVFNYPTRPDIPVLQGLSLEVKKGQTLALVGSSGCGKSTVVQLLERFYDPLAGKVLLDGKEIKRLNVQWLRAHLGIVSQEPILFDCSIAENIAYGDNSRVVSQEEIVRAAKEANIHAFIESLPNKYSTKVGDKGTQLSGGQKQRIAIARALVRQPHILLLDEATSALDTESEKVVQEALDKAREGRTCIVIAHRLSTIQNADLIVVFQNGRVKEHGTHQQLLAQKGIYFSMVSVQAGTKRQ

Q: `C[C@H]1[C@H](OC(=O)CCC(=O)O)O[C@@H]2O[C@@]3(C)CC[C@H]4[C@H](C)CC[C@@H]1[C@@]24OO3` [Artesunate, artesunate] was tested. Which “Dead = number of dead embryos up to 48 hpf” value (“Dead = number” below) ([1]; 25 μg/ml, N=20 embryos) did it give?
A: 1

Q: And the “Dead = number” value ([1]; 50 μg/ml, N=20 embryos)?
A: 1

Q: What about the “Dead = number” value ([1]; 100 μg/ml, N=20 embryos) of the same molecule?
A: 1

Q: What about the “Dead = number” value ([1]; 200 μg/ml, N=10 embryos) of the same molecule?
A: 1

Q: What about the Anti-angiogenic effect ([1]; overall assessment over the dose range, result in words) of the same molecule?
A: dose-dependent anti-angiogenic effects

Q: What about the “P-gp inhibition (calcein accumulation)” value (P-gp) of the same molecule?
A: do not act as P-gp inhibitors

Q: With `C[C@@H]1CC[C@H]2[C@@H](C)C(=O)O[C@@H]3O[C@@]4(C)CC[C@@H]1[C@]32OO4` [Compound 1, artemisinin] as the molecule, how does the “P-gp inhibition (calcein accumulation)” value (P-gp) read?
A: do not act as P-gp inhibitors

Q: How did the “Dead = number” value ([1]; 50 μg/ml, N=10 embryos) turn out when `CC1=CO[C@@H]2O[C@@]3(C)CC[C@H]4[C@H](C)CC[C@@H]1[C@@]24OO3` [Compound 4, anhydrodihydroartemisinin] was run?
A: 2

Q: What about the “Dead = number” value ([1]; 75 μg/ml, N=10 embryos) of the same molecule?
A: 5

Q: How did the “Inhibition of luminal P-gp (NBD-CSA transport)” value [2] turn out when `C/C=C/C[C@@H](C)C(=O)[C@H]1C(=O)N[C@@H](C(C)C)C(=O)N(C)CC(=O)N(C)[C@@H](CC(C)C)C(=O)N[C@@H](C(C)C)C(=O)N(C)[C@@H](CC(C)C)C(=O)N[C@@H](C)C(=O)N[C@H](C)C(=O)N(C)[C@@H](CC(C)C)C(=O)N(C)[C@@H](CC(C)C)C(=O)N(C)[C@@H](C(C)C)C(=O)N1C` [PSC-833] was run?
A: inhibited

Q: Which results are given for `Cc1cc(C)c(/C=C2\C(=O)Nc3ccccc32)[nH]1` [SU5416]?
A: Formation of ISVs at 28 hpf ([1]; 10 μg/ml, 28 hpf, result in words): completely blocked formation of ISVs; ISV sprouting at 48 hpf ([1]; 10 μg/ml, 48 hpf, compared to control embryos, result in words): sprouted only minimally; Heart rate ([1]; 10 μg/ml, result in words): not affected; Oedema ([1]; 10 μg/ml, result in words): rarely observed
